Measurements reported in ChEMBL document CHEMBL3244187, “Structure--activity relationships in cephalosporins prepared from penicillins. 2. Analogues of cephalexin substituted in the 3-methyl group” (J Med Chem, 1977).
Converted amounts (≈) assume the structure as drawn. The source made the active and inactive calls. No cut-off for these calls is given here.

Assays:
[1] = test system: Escherichia coli; test: Antibacterial activity against Escherichia coli after 18 hrs by serial dilution method; type: functional
Method in brief: (§1)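 MICs by serial dilution on nutrient agar. Inoculum 0.001 mL of undiluted overnight broth culture. Plates incubated at 37 °C for 18 h before reading.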

[2] = test system: Proteus mirabilis; test: Antibacterial activity against Proteus mirabilis after 18 hrs by serial dilution method; type: functional; method in brief: as §1
[3] = test system: Salmonella typhi; test: Antibacterial activity against Salmonella typhi after 18 hrs by serial dilution method; type: functional, Salmonella enterica subsp. enterica serovar Typhi; conditions: Salmonella enterica
Method in brief: (§2)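 MICs by serial dilution on nutrient agar. Inoculum 0.001 mL of undiluted overnight broth culture. Plates incubated 18 h at 37 °C before reading. The S. aureus Russell strain produces β-lactamase and resists benzylpenicillin.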

[4] = test system: Shigella sonnei; test: Antibacterial activity against Shigella sonnei after 18 hrs by serial dilution method; type: functional; method in brief: as §1
[5] = test system: Staphylococcus aureus; test: Antibacterial activity against beta-lactamase producing benzylpenicillin-resistant Staphylococcus aureus Russell after 18 hrs by serial dilution method; type: functional; method in brief: as §2
[6] = test system: Staphylococcus aureus; test: Antibacterial activity against Staphylococcus aureus Oxford after 18 hrs by serial dilution method; type: functional; method in brief: as §1
[7] = test system: Klebsiella aerogenes; test: Antibacterial activity against Klebsiella aerogenes after 18 hrs by serial dilution method; type: functional; method in brief: as §1
[8] = Drug level in mouse blood at 50 mg/kg, po after 4 hrs by microbiological assay; type: ADME, organism-based; parameters: dose 50 mg/kg, route oral; conditions: read-out: Drug uptake
Method in brief: (§3)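 Mice given a single 50 mg/kg dose by the route in the line. Groups of five killed at each time point and blood taken from the cut axilla, heparinized and stored at 4 °C. Blood assayed the same day by large-plate microbiological assay with Sarcina lutea NCTC 8340, overnight at 30 °C. Standards made in mouse blood, with pH 7.2 phosphate-buffered saline as diluent.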

[9] = Drug level in mouse blood at 50 mg/kg, sc after 30 mins by microbiological assay; type: ADME, organism-based; parameters: dose 50 mg/kg, route subcutaneous; conditions: read-out: Drug uptake; method in brief: as §3
[10] = Drug level in mouse blood at 50 mg/kg, sc after 2 hrs by microbiological assay; type: ADME, organism-based; parameters: dose 50 mg/kg, route subcutaneous; conditions: read-out: Drug uptake; method in brief: as §3
[11] = Drug level in mouse blood at 50 mg/kg, sc after 4 hrs by microbiological assay; type: ADME, organism-based; parameters: dose 50 mg/kg, route subcutaneous; conditions: read-out: Drug uptake; method in brief: as §3
[12] = test system: Enterobacter cloacae; test: Antibacterial activity against cephalosporin-resistant Enterobacter cloacae after 18 hrs by serial dilution method; type: functional, organism-based; method in brief: as §2
[13] = Drug level in mouse blood at 50 mg/kg, po after 2 hrs by microbiological assay; type: ADME, organism-based; parameters: dose 50 mg/kg, route oral; conditions: read-out: Drug uptake; method in brief: as §3
[14] = Drug level in mouse blood at 50 mg/kg, po after 1 hr by microbiological assay; type: ADME, organism-based; parameters: dose 50 mg/kg, route oral; conditions: read-out: Drug uptake; method in brief: as §3
[15] = test system: Pseudomonas aeruginosa; test: Antibacterial activity against cephalosporin-resistant Pseudomonas aeruginosa after 18 hrs by serial dilution method; type: functional, organism-based; method in brief: as §2
[16] = Drug level in mouse blood at 50 mg/kg, sc after 20 mins by microbiological assay; type: ADME, organism-based; parameters: dose 50 mg/kg, route subcutaneous; conditions: read-out: Drug uptake; method in brief: as §3
[17] = Drug metabolism in mouse assessed as metabolite level in urine by Sarcina lutea antibacterial assay; type: ADME
Method in brief: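 Urine from dosed mice run on paper strip chromatography in butanol-ethanol-water (4:1:5). Active zones located on agar plates seeded with Sarcina lutea.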

[18] = Drug level in mouse blood at 50 mg/kg, po after 20 mins by microbiological assay; type: ADME, organism-based; parameters: dose 50 mg/kg, route oral; conditions: read-out: Drug uptake; method in brief: as §3
[19] = Drug level in mouse blood at 50 mg/kg, po after 10 mins by microbiological assay; type: ADME, organism-based; parameters: dose 50 mg/kg, route oral; conditions: read-out: Drug uptake; method in brief: as §3
[20] = test system: Morganella morganii; test: Antibacterial activity against cephalosporin-resistant Proteus morganii after 18 hrs by serial dilution method; type: functional, organism-based; method in brief: as §2
[21] = Drug level in mouse blood at 50 mg/kg, po after 30 mins by microbiological assay; type: ADME, organism-based; parameters: dose 50 mg/kg, route oral; conditions: read-out: Drug uptake; method in brief: as §3
[22] = Drug level in mouse blood at 50 mg/kg, sc after 1 hr by microbiological assay; type: ADME, organism-based; parameters: dose 50 mg/kg, route subcutaneous; conditions: read-out: Drug uptake; method in brief: as §3
[23] = Drug level in mouse blood at 50 mg/kg, sc after 10 mins by microbiological assay; type: ADME, organism-based; parameters: dose 50 mg/kg, route subcutaneous; conditions: read-out: Drug uptake; method in brief: as §3
[24] = Drug level in mouse blood at 50 mg/kg, iv after 10 mins by microbiological assay; type: ADME, organism-based; parameters: dose 50 mg/kg, route intravenous; conditions: read-out: Drug uptake; method in brief: as §3
[25] = Drug level in mouse blood at 50 mg/kg, iv after 1 hr by microbiological assay; type: ADME, organism-based; parameters: dose 50 mg/kg, route intravenous; conditions: read-out: Drug uptake; method in brief: as §3
[26] = Drug level in mouse blood at 50 mg/kg, iv after 20 mins by microbiological assay; type: ADME, organism-based; parameters: dose 50 mg/kg, route intravenous; conditions: read-out: Drug uptake; method in brief: as §3
[27] = Drug level in mouse blood at 50 mg/kg, iv after 2 hrs by microbiological assay; type: ADME, organism-based; parameters: dose 50 mg/kg, route intravenous; conditions: read-out: Drug uptake; method in brief: as §3
[28] = Drug level in mouse blood at 50 mg/kg, iv after 4 hrs by microbiological assay; type: ADME, organism-based; parameters: dose 50 mg/kg, route intravenous; conditions: read-out: Drug uptake; method in brief: as §3
[29] = Drug level in mouse blood at 50 mg/kg, iv after 30 mins by microbiological assay; type: ADME, organism-based; parameters: dose 50 mg/kg, route intravenous; conditions: read-out: Drug uptake; method in brief: as §3

SMILES | MIC [1] [µg/mL] | MIC [2] [µg/mL] | MIC [3] [µg/mL] | MIC [4] [µg/mL] | MIC [5] [µg/mL] | MIC [6] [µg/mL] | MIC [7] [µg/mL] | other results
N[C@@H](C(=O)N[C@@H]1C(=O)N2C(C(=O)O)=C(CC3CCCCO3)CS[C@H]12)c1ccccc1 (stereo partly drawn) | > 50 | > 50 | 25 (≈ 57.9 µM) | 25 (≈ 57.9 µM) | 5 (≈ 11.6 µM) | 5 (≈ 11.6 µM) | 10 (≈ 23.2 µM) | 
N[C@@H](C(=O)N[C@@H]1C(=O)N2C(C(=O)O)=C(Cc3cccc(C(=O)O)c3)CS[C@H]12)c1ccccc1 |  |  |  | 25 (≈ 53.5 µM) |  |  |  | concentration at 4 h [8]: 550 ng/mL; concentration at 0.5 h [9]: 49600 ng/mL; concentration at 2 h [10]: 13700 ng/mL; concentration at 4 h [11]: 1600 ng/mL; Activity [12]: inactive; concentration at 2 h [13]: 1600 ng/mL; concentration at 1 h [14]: 1700 ng/mL; Activity [15]: inactive; concentration at 20 min [16]: 64200 ng/mL; Drug metabolism [17]: metabolite_notdetected; concentration at 20 min [18]: 1050 ng/mL; concentration at 10 min [19]: 870 ng/mL; Activity [20]: inactive; concentration at 0.5 h [21]: 1800 ng/mL; concentration at 1 h [22]: 26200 ng/mL; concentration at 10 min [23]: 84200 ng/mL
COC(=O)CC1=C(C(=O)O)N2C(=O)[C@@H](NC(=O)[C@H](N)c3ccccc3)[C@H]2SC1 | 31 (≈ 76.5 µM) | 63 (≈ 155 µM) | 8 (≈ 19.7 µM) | 16 (≈ 39.5 µM) | 16 (≈ 39.5 µM) | 0.5 (≈ 1.23 µM) | 63 (≈ 155 µM) | 
Cn1cccc1CC1=C(C(=O)O)N2C(=O)[C@@H](NC(=O)[C@H](N)c3ccccc3)[C@H]2SC1 | 500 (≈ 1170 µM) | 500 (≈ 1170 µM) | 50 (≈ 117 µM) | 500 (≈ 1170 µM) | 50 (≈ 117 µM) | 1.25 (≈ 2.93 µM) | 500 (≈ 1170 µM) | 
N[C@@H](C(=O)N[C@@H]1C(=O)N2C(C(=O)O)=C(Cc3ccccn3)CS[C@H]12)c1ccccc1 | 50 (≈ 118 µM) | 50 (≈ 118 µM) | 12.5 (≈ 29.4 µM) | 25 (≈ 58.9 µM) | 12.5 (≈ 29.4 µM) | 1.25 (≈ 2.94 µM) | > 500 | 
N[C@@H](C(=O)N[C@@H]1C(=O)N2C(C(=O)O)=C(Cc3ccccc3C(=O)O)CS[C@H]12)c1ccccc1 |  |  | 50 (≈ 107 µM) | 12.5 (≈ 26.7 µM) | 12.5 (≈ 26.7 µM) |  |  | concentration at 4 h [8]: 3200 ng/mL; concentration at 0.5 h [9]: 58000 ng/mL; concentration at 2 h [10]: 40600 ng/mL; concentration at 4 h [11]: 31200 ng/mL; concentration at 2 h [13]: 2800 ng/mL; concentration at 1 h [14]: 3200 ng/mL; concentration at 10 min [24]: 102000 ng/mL; concentration at 1 h [25]: 64400 ng/mL; concentration at 20 min [26]: 83600 ng/mL; concentration at 2 h [27]: 29100 ng/mL; concentration at 20 min [16]: 66000 ng/mL; concentration at 4 h [28]: 18100 ng/mL; concentration at 20 min [18]: 1400 ng/mL; concentration at 0.5 h [29]: 75400 ng/mL; concentration at 10 min [19]: 1100 ng/mL; concentration at 0.5 h [21]: 2400 ng/mL; concentration at 1 h [22]: 49200 ng/mL; concentration at 10 min [23]: 63200 ng/mL
N[C@@H](C(=O)N[C@@H]1C(=O)N2C(C(=O)O)=C(Cc3ccccc3C(F)(F)F)CS[C@H]12)c1ccccc1 | > 100 | > 100 | > 100 | > 100 | 5 (≈ 10.2 µM) | 0.5 (≈ 1.02 µM) | > 100 | 
